Where two headings read alike, the source gives them in different places.
What was measured:
hERG channel = hERG channel (Homo sapiens, UniProt Q12809)
V1B = V1B (Homo sapiens, UniProt P47901); assay: NIMH PDSP receptor binding assay; conditions: read-out: % Inhibition of Binding at 10 μM D-578
Beta2 = Beta2 (Homo sapiens, UniProt P07550); assay: NIMH PDSP receptor binding assay
M5 = M5 (Homo sapiens, UniProt P08912); assay: biochemical; assay type: binding
Alpha2A = Alpha2A (Homo sapiens, UniProt P08913); assay: NIMH PDSP receptor binding assay; conditions: read-out: % Inhibition of Binding at 10 μM D-578
D1 = D1 (Homo sapiens, UniProt P21728); assay: NIMH PDSP receptor binding assay; conditions: read-out: % Inhibition of Binding at 10 μM D-578
Alpha2B = Alpha2B (Homo sapiens, UniProt P18089); assay: NIMH PDSP receptor binding assay; conditions: read-out: % Inhibition of Binding at 10 μM D-578
D3 = D3 (Homo sapiens, UniProt P35462); assay: NIMH PDSP receptor binding assay
Alpha2C = Alpha2C (Homo sapiens, UniProt P18825); assay: NIMH PDSP receptor binding assay
M4 = M4 (Homo sapiens, UniProt P08173); assay: biochemical; assay type: binding
5HT2b = 5HT2b (Homo sapiens, UniProt P41595); assay: NIMH PDSP receptor binding assay
GABA A = assay: NIMH PDSP receptor binding assay; conditions: [3H]Muscimol, mean of 4 determinations
5HT1b = 5HT1b (Homo sapiens, UniProt P28222); assay: NIMH PDSP receptor binding assay; conditions: read-out: % Inhibition of Binding at 10 μM D-578
V1A = V1A (Homo sapiens, UniProt P37288); assay: NIMH PDSP receptor binding assay; conditions: read-out: % Inhibition of Binding at 10 μM D-578
Beta1 = Beta1 (Homo sapiens, UniProt P08588); assay: NIMH PDSP receptor binding assay; conditions: read-out: % Inhibition of Binding at 10 μM D-578
PBR = PBR (Rattus norvegicus, UniProt P16257); assay: NIMH PDSP receptor binding assay; conditions: read-out: % Inhibition of Binding at 10 μM D-578
PBR, sequence (P16257 whole entry): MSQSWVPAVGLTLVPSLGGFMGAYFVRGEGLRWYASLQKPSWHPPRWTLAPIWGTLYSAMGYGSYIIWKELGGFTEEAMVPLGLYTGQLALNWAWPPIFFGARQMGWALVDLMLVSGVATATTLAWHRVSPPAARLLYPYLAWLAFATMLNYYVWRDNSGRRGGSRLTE

5HT2c = 5HT2c (Homo sapiens, UniProt P28335); assay: NIMH PDSP receptor binding assay
5HT2c, sequence (P28335 33-458): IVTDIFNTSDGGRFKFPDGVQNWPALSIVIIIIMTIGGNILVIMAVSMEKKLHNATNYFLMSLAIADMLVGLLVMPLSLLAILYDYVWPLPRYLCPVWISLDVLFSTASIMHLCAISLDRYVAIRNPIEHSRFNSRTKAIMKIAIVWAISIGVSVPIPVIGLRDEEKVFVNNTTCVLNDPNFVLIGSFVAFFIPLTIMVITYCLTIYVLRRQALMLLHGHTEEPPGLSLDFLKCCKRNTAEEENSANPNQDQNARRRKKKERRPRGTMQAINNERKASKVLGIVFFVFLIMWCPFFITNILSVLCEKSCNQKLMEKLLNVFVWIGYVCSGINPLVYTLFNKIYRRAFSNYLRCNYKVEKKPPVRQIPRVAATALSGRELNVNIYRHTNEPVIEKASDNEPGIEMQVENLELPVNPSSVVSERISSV

SERT = SERT (Rattus norvegicus, UniProt P31652); assay: Inhibition of [3H]5-HT uptake in rat cerebral cortex synaptosomes; assay type: biochemical
5HT5a = 5HT5a (Homo sapiens, UniProt P47898); assay: NIMH PDSP receptor binding assay; conditions: read-out: % Inhibition of Binding at 10 μM D-578
H1 = H1 (Homo sapiens, UniProt P35367); assay: NIMH PDSP receptor binding assay; conditions: read-out: % Inhibition of Binding at 10 μM D-578
DAT = DAT (Rattus norvegicus, UniProt P23977); assay: Inhibition of [3H]DA uptake in rat striatum synaptosomes; assay type: biochemical
δ-opioid = δ-opioid (Homo sapiens, UniProt P41143); assay: NIMH PDSP receptor binding assay; conditions: read-out: % Inhibition of Binding at 10 μM D-578
5HT2a = 5HT2a (Homo sapiens, UniProt P28223); assay: NIMH PDSP receptor binding assay
5HT2a, sequence (P28223 whole entry): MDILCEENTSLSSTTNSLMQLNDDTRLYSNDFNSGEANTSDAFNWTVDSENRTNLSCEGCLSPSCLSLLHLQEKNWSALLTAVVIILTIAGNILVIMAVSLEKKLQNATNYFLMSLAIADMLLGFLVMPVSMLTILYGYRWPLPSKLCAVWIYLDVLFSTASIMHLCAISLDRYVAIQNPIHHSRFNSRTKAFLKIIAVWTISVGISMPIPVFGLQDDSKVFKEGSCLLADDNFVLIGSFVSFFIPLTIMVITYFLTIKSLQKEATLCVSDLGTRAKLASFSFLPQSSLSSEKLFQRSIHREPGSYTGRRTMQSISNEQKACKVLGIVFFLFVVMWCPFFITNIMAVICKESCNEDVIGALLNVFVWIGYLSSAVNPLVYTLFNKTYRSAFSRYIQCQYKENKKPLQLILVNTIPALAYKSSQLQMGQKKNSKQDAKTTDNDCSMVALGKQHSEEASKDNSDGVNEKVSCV

μ-Opioid = μ-Opioid (Homo sapiens, UniProt P35372); assay: NIMH PDSP receptor binding assay; conditions: read-out: % Inhibition of Binding at 10 μM D-578
M2 = M2 (Homo sapiens, UniProt P08172); assay: biochemical; conditions: read-out: % Inhibition of Binding at 10 μM D-578
5HT1d = 5HT1d (Homo sapiens, UniProt P28221); assay: NIMH PDSP receptor binding assay
M3 = M3 (Homo sapiens, UniProt P20309); assay: biochemical; conditions: read-out: % Inhibition of Binding at 10 μM D-578
D2 = D2 (Homo sapiens, UniProt P14416); assay: NIMH PDSP receptor binding assay
D2, sequence (P14416 whole entry): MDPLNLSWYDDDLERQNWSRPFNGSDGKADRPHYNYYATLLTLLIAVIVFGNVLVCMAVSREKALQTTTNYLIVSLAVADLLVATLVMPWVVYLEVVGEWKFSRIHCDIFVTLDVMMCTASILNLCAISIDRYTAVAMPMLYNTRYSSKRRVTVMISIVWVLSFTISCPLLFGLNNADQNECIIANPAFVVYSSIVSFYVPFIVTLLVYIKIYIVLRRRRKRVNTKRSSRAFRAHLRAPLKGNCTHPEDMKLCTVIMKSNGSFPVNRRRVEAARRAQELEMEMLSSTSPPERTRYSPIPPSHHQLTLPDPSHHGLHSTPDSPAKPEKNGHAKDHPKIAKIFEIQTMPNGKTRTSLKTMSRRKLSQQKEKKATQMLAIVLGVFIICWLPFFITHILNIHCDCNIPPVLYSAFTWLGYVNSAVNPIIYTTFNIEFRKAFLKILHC

D5 = D5 (Homo sapiens, UniProt P21918); assay: NIMH PDSP receptor binding assay; conditions: read-out: % Inhibition of Binding at 10 μM D-578
κ-opioid = κ-opioid (Homo sapiens, UniProt P41145); assay: NIMH PDSP receptor binding assay
H4 = H4 (Homo sapiens, UniProt Q9H3N8); assay: NIMH PDSP receptor binding assay; conditions: read-out: % Inhibition of Binding at 10 μM D-578
5HT1a = 5HT1a (Homo sapiens, UniProt P08908); assay: NIMH PDSP receptor binding assay; conditions: read-out: % Inhibition of Binding at 10 μM D-578
Oxytocin = Oxytocin (Homo sapiens, UniProt P30559); assay: NIMH PDSP receptor binding assay
Oxytocin, sequence (P30559 whole entry): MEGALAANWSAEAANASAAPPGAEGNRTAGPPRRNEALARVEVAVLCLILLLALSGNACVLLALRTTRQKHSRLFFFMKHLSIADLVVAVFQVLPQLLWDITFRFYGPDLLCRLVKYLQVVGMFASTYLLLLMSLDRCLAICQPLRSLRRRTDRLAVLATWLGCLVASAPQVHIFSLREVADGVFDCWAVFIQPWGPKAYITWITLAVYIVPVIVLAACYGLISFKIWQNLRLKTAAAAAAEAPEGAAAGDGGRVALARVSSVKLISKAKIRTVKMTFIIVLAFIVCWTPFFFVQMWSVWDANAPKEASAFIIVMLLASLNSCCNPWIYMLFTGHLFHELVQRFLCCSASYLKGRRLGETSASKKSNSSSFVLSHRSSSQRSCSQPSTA

Alpha1D = Alpha1D (Homo sapiens, UniProt P25100); assay: NIMH PDSP receptor binding assay; conditions: read-out: % Inhibition of Binding at 10 μM D-578
H2 = H2 (Homo sapiens, UniProt P25021); assay: NIMH PDSP receptor binding assay
H2, sequence (P25021 whole entry): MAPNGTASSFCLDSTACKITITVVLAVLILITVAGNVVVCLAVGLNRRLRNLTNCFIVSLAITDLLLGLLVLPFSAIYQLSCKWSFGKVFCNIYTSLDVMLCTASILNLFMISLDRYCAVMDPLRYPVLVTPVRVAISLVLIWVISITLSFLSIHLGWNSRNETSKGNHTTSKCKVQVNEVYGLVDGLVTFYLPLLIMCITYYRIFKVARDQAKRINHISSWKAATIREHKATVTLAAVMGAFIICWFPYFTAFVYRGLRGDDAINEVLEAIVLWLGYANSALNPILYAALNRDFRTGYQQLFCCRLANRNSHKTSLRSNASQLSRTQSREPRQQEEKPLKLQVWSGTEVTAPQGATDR

[1] = tested on: immobility in the forced swimming test; assay: Forced swimming test in rats after oral administration; assay type: in vivo, rat; conditions: for Immobility in the rat forced swimming test compared to vehicle: sub-chronic, 1 h before test, mesylate salt
Method in brief: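 Male Sprague-Dawley rats (200-225 g), naive, used once, were given a Porsolt two-session test. The pretest was a 15 min swim and the test a 5 min swim 24 h later, in a 24.5 × 35.5 cm cylinder with 22 cm water at 24-25 °C. Mesylate salt in 3% β-hydroxypropyl cyclodextrin/saline was given p.o. 15 min after pretest and 1 h before test. Blinded video scoring of immobility; one-way ANOVA.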

cloned human DAT = cloned human DAT (Homo sapiens, UniProt Q01959); assay: Inhibition of [3H]DA uptake in HEK 293 cells expressing cloned human transporter; assay type: cell-based
[2] = tested on: conditioned fear behavior; assay: Single prolonged stress; assay type: in vivo, rat; conditions: SPS rats, D-578 10 mg/kg, paroxetine 5 mg/kg; for Freezing behavior during the extinction retention session (SPS-induced deficit) / Freezing behavior during the extinction session (SPS-induced deficit): i.p. 90 min prior to each session; for Shock reactivity during acquisition compared to the control group: i.p., five 1 mA shocks
mGlur5 = mGlur5 (Rattus norvegicus, UniProt P31424); assay: NIMH PDSP receptor binding assay; conditions: read-out: % Inhibition of Binding at 10 μM D-578
locomotor activity = assay: Locomotor activity test; assay type: in vivo, rat; conditions: 25 mg/kg oral, rats, up to 120 min
Method in brief: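 Sprague-Dawley rats were acclimated for 1 h in automated activity chambers, then dosed by oral gavage with test compound (25 mg/kg) or vehicle. Distance travelled was recorded for 2 h after dosing, matching the forced-swim timing. n = 4-7 rats/group.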

[3] = Oral absorption and brain penetration; assay type: in vivo; conditions: unpublished data
V2 = V2 (Homo sapiens, UniProt P30518); assay: NIMH PDSP receptor binding assay; conditions: read-out: % Inhibition of Binding at 10 μM D-578
Alpha1B = Alpha1B (Homo sapiens, UniProt P35368); assay: NIMH PDSP receptor binding assay; conditions: read-out: % Inhibition of Binding at 10 μM D-578
Alpha1A = Alpha1A (Homo sapiens, UniProt P35348); assay: NIMH PDSP receptor binding assay; conditions: read-out: % Inhibition of Binding at 10 μM D-578
Beta3 = Beta3 (Homo sapiens, UniProt P13945); assay: NIMH PDSP receptor binding assay
cloned human SERT = cloned human SERT (Homo sapiens, UniProt P31645); assay type: cell-based
5HT6 = 5HT6 (Homo sapiens, UniProt P50406); assay: NIMH PDSP receptor binding assay; conditions: read-out: % Inhibition of Binding at 10 μM D-578
H3 = H3 (Homo sapiens, UniProt Q9Y5N1); assay: NIMH PDSP receptor binding assay; conditions: read-out: % Inhibition of Binding at 10 μM D-578
cloned human NET = cloned human NET (Homo sapiens, UniProt P23975); assay: cell-based; assay type: cell-based
cloned human NET, sequence (P23975 whole entry): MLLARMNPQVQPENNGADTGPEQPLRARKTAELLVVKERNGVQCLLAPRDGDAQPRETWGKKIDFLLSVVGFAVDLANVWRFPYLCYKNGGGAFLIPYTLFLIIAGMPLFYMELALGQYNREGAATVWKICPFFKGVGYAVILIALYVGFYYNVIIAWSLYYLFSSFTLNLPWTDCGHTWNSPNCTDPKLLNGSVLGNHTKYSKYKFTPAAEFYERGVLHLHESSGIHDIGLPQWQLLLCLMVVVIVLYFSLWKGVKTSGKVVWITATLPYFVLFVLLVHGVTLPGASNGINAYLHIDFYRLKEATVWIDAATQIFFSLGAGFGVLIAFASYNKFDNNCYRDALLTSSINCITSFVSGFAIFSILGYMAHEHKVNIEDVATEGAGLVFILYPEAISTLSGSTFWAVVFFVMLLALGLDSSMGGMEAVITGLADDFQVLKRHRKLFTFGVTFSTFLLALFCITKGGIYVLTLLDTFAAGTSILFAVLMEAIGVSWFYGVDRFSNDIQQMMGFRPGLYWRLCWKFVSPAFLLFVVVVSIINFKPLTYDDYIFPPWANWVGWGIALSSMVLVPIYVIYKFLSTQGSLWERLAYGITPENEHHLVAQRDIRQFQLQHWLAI

5HT3 = 5HT3 (Homo sapiens, UniProt P46098); assay: NIMH PDSP receptor binding assay; conditions: read-out: % Inhibition of Binding at 10 μM D-578
D4 = D4 (Homo sapiens, UniProt P21917); assay: NIMH PDSP receptor binding assay; conditions: read-out: % Inhibition of Binding at 10 μM D-578
M1 = M1 (Homo sapiens, UniProt P11229); assay: biochemical; conditions: read-out: % Inhibition of Binding at 10 μM D-578
BZP Rat Brain Site = assay: NIMH PDSP receptor binding assay; conditions: 3H-Flunitrazepam, mean of 4 determinations
5HT7 = 5HT7 (Homo sapiens, UniProt P34969); assay: NIMH PDSP receptor binding assay; conditions: read-out: % Inhibition of Binding at 10 μM D-578
[4] = read-out: % Inhibition of Binding at 10 μM D-578

hERG channel, sequence (Q12809 whole entry): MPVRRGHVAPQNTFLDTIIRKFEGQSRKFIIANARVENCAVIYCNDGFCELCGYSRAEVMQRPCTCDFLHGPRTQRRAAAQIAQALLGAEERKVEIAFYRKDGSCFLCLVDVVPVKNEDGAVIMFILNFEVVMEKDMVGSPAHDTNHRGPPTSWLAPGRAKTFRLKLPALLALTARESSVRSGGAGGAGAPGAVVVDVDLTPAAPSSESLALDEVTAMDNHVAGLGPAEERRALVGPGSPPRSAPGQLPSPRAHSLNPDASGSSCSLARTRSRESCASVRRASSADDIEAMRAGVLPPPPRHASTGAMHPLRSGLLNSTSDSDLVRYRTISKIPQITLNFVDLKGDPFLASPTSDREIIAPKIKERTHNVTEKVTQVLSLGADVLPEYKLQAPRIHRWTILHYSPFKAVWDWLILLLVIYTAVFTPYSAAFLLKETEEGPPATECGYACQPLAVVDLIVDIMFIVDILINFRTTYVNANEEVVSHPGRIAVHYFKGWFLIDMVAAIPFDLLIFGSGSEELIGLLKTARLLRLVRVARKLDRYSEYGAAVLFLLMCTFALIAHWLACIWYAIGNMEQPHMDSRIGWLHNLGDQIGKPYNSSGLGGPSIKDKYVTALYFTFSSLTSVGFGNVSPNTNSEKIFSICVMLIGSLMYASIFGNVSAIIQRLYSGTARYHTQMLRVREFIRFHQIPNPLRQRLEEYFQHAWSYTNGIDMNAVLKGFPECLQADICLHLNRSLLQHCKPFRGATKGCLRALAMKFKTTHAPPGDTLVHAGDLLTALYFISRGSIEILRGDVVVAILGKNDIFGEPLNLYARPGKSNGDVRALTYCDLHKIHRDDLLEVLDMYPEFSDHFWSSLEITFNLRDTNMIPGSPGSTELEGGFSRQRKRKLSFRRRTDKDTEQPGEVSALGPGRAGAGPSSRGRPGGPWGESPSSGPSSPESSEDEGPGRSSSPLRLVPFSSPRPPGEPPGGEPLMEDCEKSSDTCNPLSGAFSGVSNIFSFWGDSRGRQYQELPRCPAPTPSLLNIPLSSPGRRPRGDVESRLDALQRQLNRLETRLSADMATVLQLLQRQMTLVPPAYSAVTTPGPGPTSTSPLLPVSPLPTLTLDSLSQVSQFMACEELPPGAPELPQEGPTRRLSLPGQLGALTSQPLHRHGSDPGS
M5, sequence (P08912 whole entry): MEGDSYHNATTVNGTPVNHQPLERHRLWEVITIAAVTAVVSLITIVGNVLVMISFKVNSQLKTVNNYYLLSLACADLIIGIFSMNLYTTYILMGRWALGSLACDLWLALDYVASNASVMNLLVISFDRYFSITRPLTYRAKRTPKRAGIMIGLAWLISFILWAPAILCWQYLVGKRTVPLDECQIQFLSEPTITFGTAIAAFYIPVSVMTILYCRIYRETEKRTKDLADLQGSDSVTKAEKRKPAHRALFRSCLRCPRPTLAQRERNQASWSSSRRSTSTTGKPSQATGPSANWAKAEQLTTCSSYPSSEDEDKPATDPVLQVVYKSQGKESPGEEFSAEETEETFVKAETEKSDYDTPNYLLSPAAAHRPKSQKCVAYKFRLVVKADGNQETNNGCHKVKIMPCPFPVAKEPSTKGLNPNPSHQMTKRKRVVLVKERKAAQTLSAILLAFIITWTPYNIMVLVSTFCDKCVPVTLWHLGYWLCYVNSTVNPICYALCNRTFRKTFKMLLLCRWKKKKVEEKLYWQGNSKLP
Beta2, sequence (P07550 whole entry): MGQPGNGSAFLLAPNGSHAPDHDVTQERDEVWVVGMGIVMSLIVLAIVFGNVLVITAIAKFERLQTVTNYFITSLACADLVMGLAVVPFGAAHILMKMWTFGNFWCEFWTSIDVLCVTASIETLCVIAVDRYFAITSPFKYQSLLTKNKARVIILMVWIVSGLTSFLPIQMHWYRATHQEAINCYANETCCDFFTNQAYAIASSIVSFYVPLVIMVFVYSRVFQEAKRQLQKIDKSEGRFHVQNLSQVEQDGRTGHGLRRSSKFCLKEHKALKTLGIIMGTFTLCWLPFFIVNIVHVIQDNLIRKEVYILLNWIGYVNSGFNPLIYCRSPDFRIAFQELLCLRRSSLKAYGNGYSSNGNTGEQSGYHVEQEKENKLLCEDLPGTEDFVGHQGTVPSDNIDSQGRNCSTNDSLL

In the case of `COc1cc(N)c(Cl)cc1C(=O)NC1CCN(CCCOc2ccc(F)cc2)CC1OC` (stereo not shown) [Cisapride, reference compound], the “Hill Slope” value (hERG channel; human) is reported as 1.01 ± 0.07.

`Nc1nc2ccc(CN[C@@H]3CO[C@H](C(c4ccc(F)cc4)c4ccc(F)cc4)C[C@H]3O)cc2s1` [D-578, (2S,4R,5R)-5-(((2-aminobenzo[d]thiazol-6-yl)methyl)amino)-2-(bis(4-fluorophenyl)methyl)tetrahydro-2H-pyran-4-ol] gave an inhibition at 10 µM (V1B) of 7.8%, a Ki (Beta2) greater than 10000 nM and an inhibition at 10 µM (Beta2; [4]) of 59.4%. It also gave a Ki (M5) greater than 10000 nM, an inhibition at 10 µM (M5; [4]) of 84.4% and an inhibition at 10 µM (Alpha2A) of 22.6%. For the same compound, the inhibition at 10 µM (D1) was 11%, the inhibition at 10 µM (Alpha2B) was 6.3% and the Ki (D3) was 2610 nM. It also gave an inhibition at 10 µM (D3; [4]) of 56.4%, a Ki (Alpha2C) of 2010 nM and an inhibition at 10 µM (Alpha2C; [4]) of 72%. For the same compound, the Ki (M4) was greater than 10000 nM, the inhibition at 10 µM (M4; [4]) was 55% and the Ki (5HT2b) was 425 nM. The inhibition at 10 µM (5HT2b; [4]) was 80.3%, the “% Inhibition of Binding at 10 μM D-578” value (GABA A) was 2.3% and the inhibition at 10 µM (5HT1b) was 13.6%. It also gave an inhibition at 10 µM (V1A) of 44.6%, an inhibition at 10 µM (Beta1) of 45.6% and an inhibition at 10 µM (PBR) of 10.6%. It also gave a Ki (5HT2c) of 73 nM, an inhibition at 10 µM (5HT2c; [4]) of 96.3% and a Ki (SERT) of 16.2 ± 1.5 nM. The inhibition at 10 µM (5HT5a) was 35.2%, the inhibition at 10 µM (H1) was 11% and the Ki (DAT) was 16.2 ± 2 nM. It also gave an inhibition at 10 µM (δ-opioid) of 24.1%, a Ki (5HT2a) of 1640 nM and an inhibition at 10 µM (5HT2a; [4]) of 62.5%. For the same compound, the inhibition at 10 µM (μ-Opioid) was 11.7%, the inhibition at 10 µM (M2) was 20.9% and the Ki (5HT1d) was 702 nM. It also gave an inhibition at 10 µM (5HT1d; [4]) of 72%, an inhibition at 10 µM (M3) of 7.5% and a Ki (D2) of 773 nM. For the same compound, the inhibition at 10 µM (D2; [4]) was 62.3%, the inhibition at 10 µM (D5) was 37.4% and the Ki (κ-opioid) was 1390 nM. The inhibition at 10 µM (κ-opioid; [4]) was 68.9%, the inhibition at 10 µM (H4) was 2.4% and the inhibition at 10 µM (5HT1a) was 19.9%. For the same compound, the Ki (Oxytocin) was greater than 10000 nM, the inhibition at 10 µM (Oxytocin; [4]) was 53.1% and the inhibition at 10 µM (Alpha1D) was 24.7%. The Ki (H2) was 42 nM, the inhibition at 10 µM (H2; [4]) was 94.1% and the “Immobility in the rat forced swimming test compared to vehicle” value (from here on “Immobility … compared to vehicle”) ([1]; 10 mg/kg p.o.) was “significantly reduced”. The “Immobility … compared to vehicle” value ([1]; 15 mg/kg p.o.) was “significantly reduced”, the “Reduction of immobility compared to control” value ([1]; 25 mg/kg PO, forced swimming test in rats) was “greater than 90%” and the “Immobility … compared to vehicle” value ([1]; 25 mg/kg p.o.) was “marked reduction of immobility”. The Ki (cloned human DAT) was 29.6 ± 6.95 nM, the “Freezing behavior during the extinction retention session (SPS-induced deficit)” value [2] was “froze significantly less” and the “Freezing behavior during the extinction session (SPS-induced deficit)” value [2] was “froze less”. The “Shock reactivity during acquisition compared to the control group” value [2] was “no effect”, the inhibition at 10 µM (mGlur5) was 52.8% and the “Locomotor activity, distance travelled vs vehicle” value (locomotor activity) was “not significantly different from vehicle”. For the same compound, the “Oral absorption and brain penetration” value [3] was “gets absorbed orally and penetrates into the brain well”, the “Inhibition of the hERG channel (in words)” value (hERG channel; Thallium flux assay) was “almost no inhibition” and the “Hill Slope” value (hERG channel; Tl+ flux assay, inhibition of hERG channel) was 1.471 ± 0.23. It also gave an inhibition at 10 µM (V2) of 21%, an inhibition at 10 µM (Alpha1B) of 38.3% and an inhibition at 10 µM (Alpha1A) of 18.6%. The Ki (Beta3) was 2700 nM, the inhibition at 10 µM (Beta3; [4]) was 59.8% and the Ki (cloned human SERT) was 20.6 ± 3.8 nM. It also gave an inhibition at 10 µM (5HT6) of 12.8%, an inhibition at 10 µM (H3) of 19.6% and a Ki (cloned human NET) of 6.1 ± 1.14 nM. The “Times more potent at NET compared to DAT and SERT” value (cloned human NET; cloned human transporters) was 3-4 times, the inhibition at 10 µM (5HT3) was 8.5% and the inhibition at 10 µM (D4) was 20.9%. For the same compound, the inhibition at 10 µM (M1) was 97.2%, the “% Inhibition of Binding at 10 μM D-578” value (BZP Rat Brain Site) was 28.8% and the inhibition at 10 µM (5HT7) was 28.9%.

In the case of `Fc1ccc([C@@H]2CCNC[C@H]2COc2ccc3c(c2)OCO3)cc1` [paroxetine, reference compound], the “Freezing behavior during the extinction retention session (SPS-induced deficit)” value [2] is reported as “did not reverse”, the “Freezing behavior during the extinction session (SPS-induced deficit)” value [2] is reported as “did not reverse” and the “Shock reactivity during acquisition compared to the control group” value [2] is reported as “no effect”.
